Results reported in ChEMBL document CHEMBL4368912, “Discovery and Development of N-[4-(1-Cyclobutylpiperidin-4-yloxy)phenyl]-2-(morpholin-4-yl)acetamide Dihydrochloride (SUVN-G3031): A Novel, Potent, Selective, and Orally Active Histamine H3 Receptor Inverse Agonist with Robust Wake-Promoting Activity” (J Med Chem, 2019).

Key:
Histamine H3 receptor = Histamine H3 receptor (Homo sapiens, UniProt Q9Y5N1); assay: Displacement of [3]-RAMH from recombinant human histamine H3 receptor expressed in CHO-K1 cell membranes after 60 mins by scintillation counting
[1] = Partition coefficient, log P of the compound; format: physicochemical; settings: octanol/water
[2] = Lipophilicity, log D of the compound at pH 7.4; format: physicochemical; settings: buffer
[3] = Dissociation constant, pKa1 of the compound by potentiometric titration assay; format: physicochemical
[4] = Dissociation constant, pKa2 of the compound by potentiometric titration assay; format: physicochemical
[5] = AUC (0 to 24 hrs) in Wistar rat at 3 mg/kg, po by LC-MS/MS analysis; format: ADME, organism-based; design: dose 3 mg/kg, time < 24 hr, route oral; settings: in vivo
Outline: (§1)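 Fasted male Wistar rats; compound in water for injection, given i.v. (2 mL/kg) or p.o. (10 mL/kg). Plasma exposure measured as AUC0-24hr.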

[6] = AUC (0 to 24 hrs) in Wistar rat at 1 mg/kg, iv by LC-MS/MS analysis; format: ADME, organism-based; design: time < 24 hr, dose 1 mg/kg, route intravenous; settings: in vivo; for AUC(0-t) at 24 h: Wistar; outline: as §1
[7] = Tmax in Wistar rat at 3 mg/kg, po or 1 mg/kg, iv by LC-MS/MS analysis; format: ADME, organism-based; settings: in vivo
Outline: (§2)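 Fasted male Wistar rats were dosed orally and intravenously, with water for injection as the vehicle for both routes, at dosing volumes of 10 mL/kg p.o. and 2 mL/kg i.v.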

[8] = Volume of distribution at steady state in Wistar rat at 3 mg/kg, po or 1 mg/kg, iv by LC-MS/MS analysis; format: ADME, organism-based; settings: in vivo; for Vd: Wistar, read-out: Vdss; outline: as §2
[9] = Clearance in Wistar rat at 1 mg/kg, iv by LC-MS/MS analysis; format: ADME, organism-based; settings: in vivo
Outline: (§3)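 Fasted male Wistar rats dosed i.v. in water for injection at 2 mL/kg. Clearance and half-life derived from the i.v. plasma profile.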

[10] = Oral bioavailability in Wistar rat at 3 mg/kg by LC-MS/MS analysis; format: ADME, organism-based; settings: in vivo; outline: as §2
[11] = Ratio of drug uptake in Wistar rat brain to plasma at 3 mg/kg, po by LC-MS/MS analysis; format: ADME, organism-based; settings: brain and plasma, read-out: BPR
Outline: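 Fasted male Wistar rats were dosed orally with water for injection as the vehicle. Total brain and plasma concentrations were measured at 1 h after dosing and expressed as a ratio.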

CHO-K1 [12] = assay: Induction of phospholipidosis in CHOK1 cells up to 300 uM incubated for 24 hrs by fluorescent-labeled phospholipid probe NBD-PE based fluorescence assay; format: cell-based, Cricetulus griseus; settings: chinese hamster, cho-k1, 24 h
CHO-K1 [13] = assay: Cytotoxicity in CHOK1 cells up to 300 uM incubated for 24 hrs by MTT assay; format: cell-based, Cricetulus griseus; settings: chinese hamster, cho-k1, 24 h
[14] = Half life in Wistar rat at 1 mg/kg, iv by LC-MS/MS analysis; format: ADME, organism-based; settings: in vivo; outline: as §3

Histamine H3 receptor, sequence (Q9Y5N1 whole entry): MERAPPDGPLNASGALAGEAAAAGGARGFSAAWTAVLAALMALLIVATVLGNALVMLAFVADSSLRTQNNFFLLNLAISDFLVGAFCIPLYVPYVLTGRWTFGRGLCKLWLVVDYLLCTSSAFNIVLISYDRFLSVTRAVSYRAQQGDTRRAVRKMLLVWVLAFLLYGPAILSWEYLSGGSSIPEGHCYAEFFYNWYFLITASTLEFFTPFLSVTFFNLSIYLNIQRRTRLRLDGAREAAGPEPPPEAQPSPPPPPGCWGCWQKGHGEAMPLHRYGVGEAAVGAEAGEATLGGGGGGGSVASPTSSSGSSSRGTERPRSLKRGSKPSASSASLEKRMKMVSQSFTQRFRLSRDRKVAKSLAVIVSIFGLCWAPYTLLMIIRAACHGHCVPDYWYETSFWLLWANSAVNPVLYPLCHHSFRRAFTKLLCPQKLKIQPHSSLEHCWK

`CC(C)N1CCC(Oc2ccc(NC(=O)CN3CCCCC3)cc2)CC1` gave a Ki (Histamine H3 receptor) of 3.8 nM, a logP [1] of 3.4 and a logD [2] of 1.6. It also gave a pKa [3] of 9.4 and a pKa [4] of 7.2.

For `O=C(CN1CCS(=O)(=O)CC1)Nc1ccc(OC2CCN(C3CCC3)CC2)cc1`, the Ki (Histamine H3 receptor) was 9.17 nM.

With `CC(C)N1CCC(Oc2ccc(NC(=O)CN3CCOCC3)cc2)CC1.Cl.Cl` the logP [1] was 1.8, the logD [2] was 0.5 and the pKa [3] was 8.9. For the same compound, the pKa [4] was 5, the AUC(0-t) at 24 h [5] was 850 ng·h/mL and the AUC(0-t) at 24 h [6] was 340 ng·h/mL. The Tmax [7] was 0.42 h, the Vd [8] was 6 L/kg and the clearance [9] was 48 mL/min/kg. For the same compound, the bioavailability [10] was 85%, the Kp [11] was 0.33 and the Activity (CHO-K1 [12]) was “Non-Toxic”. The Activity (CHO-K1 [13]) was “Non-Toxic”.

For `O=C1c2ccc(OC3CCN(C4CCC4)CC3)cc2CCN1C1CCN(C2CCC2)CC1`, the AUC(0-t) at 24 h [5] was 1430 ng·h/mL, the AUC(0-t) at 24 h [6] was 1740 ng·h/mL and the Tmax [7] was 6 h. The Vdss [8] was 13 L/kg and the Kp [11] was 0.41.

`O=C(CN1CCOCC1)Nc1ccc(OC2CCN(C3CCC3)CC2)c(F)c1` showed a Ki (Histamine H3 receptor) of 62 nM.

`Cl.Cl.O=C(CN1CCCCC1)Nc1ccc(OC2CCN(C3CCC3)CC2)cc1` gave a Ki (Histamine H3 receptor) of 4.8 nM, a logP [1] of 3.7 and a logD [2] of 1.3. For the same compound, the pKa [3] was 9.2, the pKa [4] was 7.5 and the AUC(0-t) at 24 h [5] was 1390 ng·h/mL. It also gave an AUC ([6]; 24 h) of 1855 ng·h/mL, a Tmax [7] of 3.33 h and a Vd [8] of 20 L/kg. It also gave a bioavailability [10] of 37% and a Kp [11] of 36.6.

For `C[C@@H]1CCCN1CC(=O)Nc1ccc(OC2CCN(C3CCC3)CC2)cc1`, the Ki (Histamine H3 receptor) was 2.6 nM.

With `O=C(CN1CCCN(C2CCC2)CC1)Nc1ccc(OC2CCN(C3CCC3)CC2)cc1` the Ki (Histamine H3 receptor) was 1.61 nM.

With `O=C(CN1CCCCC1)Nc1ccc(OC2CCN(C3CCCC3)CC2)cc1` the Ki (Histamine H3 receptor) was 4.1 nM.

`O=C(CN1CCC(O)CC1)Nc1ccc(OC2CCN(C3CCC3)CC2)cc1` showed a Ki (Histamine H3 receptor) of 6.4 nM.

With `Cl.Cl.O=C(CN1CCCC1)Nc1ccc(OC2CCN(C3CCC3)CC2)cc1` the Ki (Histamine H3 receptor) was 1.1 nM, the logP [1] was 3.2 and the logD [2] was 1.2. It also gave a pKa [3] of 9.1, a pKa [4] of 7.4 and an AUC(0-t) at 24 h [5] of 556 ng·h/mL. It also gave an AUC(0-t) at 24 h [6] of 757 ng·h/mL, a Tmax [7] of 3.33 h and a Vd [8] of 34.8 L/kg. The clearance [9] was 13.6 mL/min/kg and the bioavailability [10] was 17%.

In the case of `CN(C)CC(=O)Nc1ccc(OC2CCN(C3CCC3)CC2)cc1`, the Ki (Histamine H3 receptor) is reported as 6 nM.

In the case of `O=C(CN1CCOCC1)Nc1ccc(CN2CCCC2)cc1`, the Ki (Histamine H3 receptor) is reported as 114 nM.

In the case of `O=C(CN1CCOCC1)Nc1ccc(N2CCN(C3CCC3)CC2)cc1`, the Ki (Histamine H3 receptor) is reported as 532 nM.

With `CCN(CC)CC(=O)Nc1ccc(OC2CCN(C3CCC3)CC2)cc1` the Ki (Histamine H3 receptor) was 11.7 nM.

With `O=C(CN1CCCC1)Nc1ccc(OC2CCN(C3CCC3)CC2)cc1C(F)(F)F` the Ki (Histamine H3 receptor) was 26.9 nM.

In the case of `CC(C)N1CCCN(CC(=O)Nc2ccc(OC3CCN(C4CCC4)CC3)cc2)CC1`, the Ki (Histamine H3 receptor) is reported as 0.96 nM.

With `CC(C)N1CCC(Oc2ccc(C(=O)NCCN3CCCC3)cc2)CC1` the Ki (Histamine H3 receptor) was 10.4 nM.

Work on `O=C(NCCN1CCOCC1)c1ccc(OC2CCN(C3CCC3)CC2)cc1` yielded a Ki (Histamine H3 receptor) of 2.8 nM, an AUC(0-t) at 24 h [5] of 347 ng·h/mL and an AUC(0-t) at 24 h [6] of 255 ng·h/mL. For the same compound, the Tmax [7] was 1.33 h, the Vd [8] was 45 L/kg and the clearance [9] was 51 mL/min/kg. It also gave a half-life [14] of 13.8 h, a bioavailability [10] of 46% and a Kp [11] of 0.07.

Work on `COc1cc(OC2CCN(C3CCC3)CC2)ccc1NC(=O)CN1CCOCC1` yielded a Ki (Histamine H3 receptor) of 90.8 nM.

Work on `O=C(CN1CCCC1)Nc1ccc(OC2CCN(C3CCCC3)CC2)cc1` yielded a Ki (Histamine H3 receptor) of 3.8 nM.

Work on `CCOC(=O)N1CCN(CC(=O)Nc2ccc(OC3CCN(C4CCC4)CC3)cc2)CC1` yielded a Ki (Histamine H3 receptor) of 1.07 nM.

Compound `O=C(Cc1cccnc1)Nc1ccc(OC2CCN(C3CCC3)CC2)cc1` has a Ki (Histamine H3 receptor) of 15.8 nM.

`CCN(C(=O)CN1CCOCC1)c1ccc(OC2CCN(C3CCC3)CC2)cc1` showed a Ki (Histamine H3 receptor) of 10.8 nM.

`Cc1cc(OC2CCN(C3CCC3)CC2)ccc1NC(=O)CN1CCOCC1` showed a Ki (Histamine H3 receptor) of 22.1 nM.

Work on `O=C(CN1CCOCC1)Nc1ccc(OC2CCNCC2)cc1` yielded a Ki (Histamine H3 receptor) of over 10000 nM.
